Laboratory results published in ChEMBL document CHEMBL3585265, “Bacteria-Derived Compatible Solutes Ectoine and 5α-Hydroxyectoine Act as Intestinal Barrier Stabilizers to Ameliorate Experimental Inflammatory Bowel Disease” (J Nat Prod, 2015).
Active and inactive are the calls of the source. No cut-off for these calls is given here.

How the values were obtained:
Rattus norvegicus [1] = assay: Toxicity in Wistar rat assessed as decrease in Hsp70 level at 50 to 300 mg/kg, po qd administered for 1 week starting 48 hrs post TNBS induction by ELISA; format: organism-based; settings: in vivo
In short: (§1)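 TNBS colitis in male Wistar rats: 100 mg/kg TNBS in 0.25 mL 50% ethanol, instilled 8 cm into the colon after a 36 h fast. Oral dosing in 1 mL per 200 g rat. Rats were killed 24 h after the last dose. The distal 8 cm colon was rinsed in ice-cold saline and homogenized 10% (w/v) in ice-cold bidistilled water. Mean of ≥6 animals ± SEM.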

Rattus norvegicus [2] = assay: Toxicity in Wistar rat assessed as effect on myeloperoxidase activity at 100 mg/kg, po qd administered for 1 week by spectrophotometric analysis; format: organism-based; settings: in vivo, 168 h
In short: (§2)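 Normal male Wistar rats (150–200 g) underwent the same rectal procedure with saline in place of TNBS. They received water or 100 mg/kg compound orally once daily for 1 week and were killed 24 h after the last dose. The distal 8 cm colon was weighed and homogenized 10% (w/v) in ice-cold bidistilled water. Body weight was taken before instillation and before necropsy.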

Rattus norvegicus [3] = assay: Toxicity in Wistar rat assessed as effect on colonic ICAM1 level at 100 mg/kg, po qd administered for 1 week by ELISA; format: organism-based, Colon; settings: in vivo, 168 h; in short: as §2
Rattus norvegicus [4] = assay: Toxicity in Wistar rat assessed as effect on TNF-alpha level at 100 mg/kg, po qd administered for 1 week by ELISA; format: organism-based; settings: in vivo, 168 h; in short: as §2
Rattus norvegicus [5] = assay: Toxicity in Wistar rat assessed as effect on body weight at 100 mg/kg, po qd administered for 1 week; format: organism-based; settings: in vivo, 168 h; in short: as §2
Rattus norvegicus [6] = assay: Toxicity in Wistar rat assessed as effect on colon mass index at 100 mg/kg, po qd administered for 1 week; format: organism-based; settings: in vivo, 168 h; in short: as §2
Rattus norvegicus [7] = assay: Toxicity in Wistar rat assessed as decrease in Hsp70 level at 100 mg/kg, po qd administered for 1 week by ELISA; format: organism-based; settings: in vivo, 168 h; in short: as §2
Rattus norvegicus [8] = assay: Toxicity in Wistar rat assessed as effect on IL-1beta level at 100 mg/kg, po qd administered for 1 week by ELISA; format: organism-based; settings: in vivo, 168 h; in short: as §2
Rattus norvegicus [9] = assay: Toxicity in Wistar rat assessed as effect on colonic GSH level at 100 mg/kg, po qd administered for 1 week by spectrophotometric analysis; format: organism-based, Colon; settings: in vivo, 168 h; in short: as §2
Rattus norvegicus [10] = assay: Anti-colitis activity in Wistar rat assessed as suppression of TNBS-induced body weight reduction at 300 mg/kg, po qd administered for 1 week starting 48 hrs post TNBS induction; format: functional, organism-based
In short: (§3)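 Adult male Wistar rats (150−200 g), fasted 36 h, received 0.25 mL 50% (v/v) ethanol containing 100 mg/kg TNBS, instilled 8 cm into colon under light ether. Oral dosing (water vehicle, 1 mL per 200 g) once daily for 1 week from 48 h; sacrifice 24 h after last dose. Body weight recorded before induction and before necropsy. Distal 8 cm colon weighed; mass index as mg/g body weight. n ≥ 6, mean ± SEM.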

Rattus norvegicus [11] = assay: Toxicity in Wistar rat assessed as decrease in Hsp70 level at 300 mg/kg, po qd administered for 1 week starting 48 hrs post TNBS induction by ELISA; format: organism-based; settings: in vivo; in short: as §1
Rattus norvegicus [12] = assay: Anti-colitis activity in Wistar rat assessed as reduction of TNBS-induced colon mass index at 300 mg/kg, po qd administered for 1 week starting 48 hrs post TNBS induction; format: functional, organism-based; in short: as §3
Rattus norvegicus [13] = assay: Anti-colitis activity in Wistar rat assessed as suppression of TNBS-induced reduction of colonic GSH level at 300 mg/kg, po qd administered for 1 week starting 48 hrs post TNBS induction by spectrophotometric analysis; format: functional, organism-based
In short: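 Colitis induced rectally with 100 mg/kg TNBS in 50% ethanol; oral dosing daily for 1 week from 48 h later. Colon homogenate (10% w/v, ice-cold water) deproteinized with ice-cold 5% sulfosalicylic acid, centrifuged 3000 rpm 20 min; supernatant used for spectrophotometric reduced glutathione estimation. n ≥ 6, mean ± SEM.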

Rattus norvegicus [14] = assay: Anti-colitis activity in Wistar rat assessed as reduction of TNBS-induced colon mass index at 100 mg/kg, po qd administered for 1 week starting 48 hrs post TNBS induction (reference value: 7.9 mg/g); format: functional
In short: (§4)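 Male Wistar rats (150–200 g) were fasted 36 h, then given 100 mg/kg TNBS in 0.25 mL 50% ethanol rectally under light ether, with the catheter tip 8 cm from the anus. Oral dosing was in 1 mL per 200 g rat. Rats were killed 24 h after the last dose. Body weight was taken before induction and before necropsy. Ulcer area in the distal 8 cm colon was measured planimetrically (cm2). Colon mass index is colon weight/body weight (mg/g). Mean of ≥6 animals ± SEM.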

Rattus norvegicus [15] = assay: Anti-colitis activity in Wistar rat assessed as reduction of TNBS-induced ulcerative area at 50 to 300 mg/kg, po qd administered for 1 week starting 48 hrs post TNBS induction (reference value: 4.9 cm2); format: functional; in short: as §4
Rattus norvegicus [16] = assay: Anti-colitis activity in Wistar rat assessed as suppression of TNBS-induced reduction of colonic GSH level at 50 to 300 mg/kg, po qd administered for 1 week starting 48 hrs post TNBS induction by spectrophotometric analysis; format: functional, organism-based
In short: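 TNBS colitis in male Wistar rats: 100 mg/kg TNBS in 0.25 mL 50% ethanol given rectally. Colon was taken 24 h after the last oral dose and homogenized 10% (w/v) in ice-cold water. Homogenate was deproteinized with ice-cold 5% sulfosalicylic acid and spun at 3000 rpm for 20 min; GSH was read spectrophotometrically in the supernatant. Mean of ≥6 animals ± SEM.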

Rattus norvegicus [17] = assay: Anti-colitis activity in Wistar rat assessed as suppression of TNBS-induced body weight reduction at 50 to 300 mg/kg, po qd administered for 1 week starting 48 hrs post TNBS induction; format: functional, organism-based; in short: as §4
Rattus norvegicus [18] = assay: Anti-colitis activity in Wistar rat assessed as reduction of TNBS-induced myeloperoxidase activity at 100 mg/kg, po qd administered for 1 week starting 48 hrs post TNBS induction by spectrophotometric analysis; format: functional, organism-based
Rattus norvegicus [19] = assay: Anti-colitis activity in Wistar rat assessed as suppression of TNBS-induced colonic TNF-alpha level at 50 to 300 mg/kg, po qd administered for 1 week starting 48 hrs post TNBS induction by ELISA; format: functional, organism-based
In short: (§5)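 TNBS/ethanol colitis in male Wistar rats, as described; oral once-daily treatment for 1 week beginning 48 h post-induction, sacrifice 24 h after final dose. Distal 8 cm colon excised, rinsed in ice-cold saline, homogenized 10% (w/v) in ice-cold bidistilled water; aliquot assayed for TNF-α and IL-1β by ELISA. At least 6 animals per group, mean ± SEM.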

Rattus norvegicus [20] = assay: Anti-colitis activity in Wistar rat assessed as suppression of TNBS-induced colonic IL-1beta level at 50 to 300 mg/kg, po qd administered for 1 week starting 48 hrs post TNBS induction by ELISA; format: functional, organism-based; in short: as §5
Rattus norvegicus [21] = assay: Anti-colitis activity in Wistar rat assessed as suppression of TNBS-induced fecal calprotectin level at 100 mg/kg, po qd administered for 1 week starting 48 hrs post TNBS induction by ELISA; format: functional, organism-based
In short: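 Feces were collected before sacrifice from 4 randomly chosen TNBS-colitis rats per group, suspended 1:10 in extraction buffer and incubated 90 min at room temperature. Calprotectin (S100A8/S100A9) was measured by ELISA, with samples incubated 90 min at room temperature. Samples were run in duplicate and medians taken.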

Rattus norvegicus [22] = assay: Anti-colitis activity in Wistar rat assessed as reduction of TNBS-induced colon mass index at 50 mg/kg, po qd administered for 1 week starting 48 hrs post TNBS induction (reference value: 7.9 mg/g); format: functional; in short: as §4
Rattus norvegicus [23] = assay: Anti-colitis activity in Wistar rat assessed as suppression of TNBS-induced colonic TNF-alpha level at 50 to 100 mg/kg, po qd administered for 1 week starting 48 hrs post TNBS induction by ELISA; format: functional, organism-based; in short: as §1
Rattus norvegicus [24] = assay: Anti-colitis activity in Wistar rat assessed as suppression of TNBS-induced colonic IL-1beta level at 50 to 100 mg/kg, po qd administered for 1 week starting 48 hrs post TNBS induction by ELISA; format: functional, organism-based; in short: as §1
Rattus norvegicus [25] = assay: Anti-colitis activity in Wistar rat assessed as reduction of TNBS-induced myeloperoxidase activity at 50 mg/kg, po qd administered for 1 week starting 48 hrs post TNBS induction by spectrophotometric analysis; format: functional, organism-based; in short: as §1

Compound: CC1=NC[C@H](O)[C@@H](C(=O)O)N1
- Activity (Rattus norvegicus [1]): Toxic
- Activity (Rattus norvegicus [2]): Non-toxic
- Activity (Rattus norvegicus [3]): Non-toxic
- Activity (Rattus norvegicus [4]): Non-toxic
- Activity (Rattus norvegicus [5]): Non-toxic
- Activity (Rattus norvegicus [6]): Non-toxic
- Activity (Rattus norvegicus [7]): Toxic
- Activity (Rattus norvegicus [8]): Non-toxic
- Activity (Rattus norvegicus [9]): Non-toxic

Compound: O=C(O)c1cc(/N=N/c2ccc(S(=O)(=O)Nc3ccccn3)cc2)ccc1O [SULFASALAZINE]
- Activity (Rattus norvegicus [10]): Active
- Activity (Rattus norvegicus [11]): Toxic
- Activity (Rattus norvegicus [12]): Active
- Activity (Rattus norvegicus [13]): inactive

Compound: CC1=N[C@H](C(=O)O)CCN1
- Activity (Rattus norvegicus [14]): 4.3 mg/g
- Activity (Rattus norvegicus [15]): 1.2 cm2
- Activity (Rattus norvegicus [1]): Toxic
- Activity (Rattus norvegicus [16]): inactive
- Activity (Rattus norvegicus [2]): Non-toxic
- Activity (Rattus norvegicus [17]): Active
- Activity (Rattus norvegicus [3]): Non-toxic
- Activity (Rattus norvegicus [18]): Active
- Activity (Rattus norvegicus [19]): Active
- Activity (Rattus norvegicus [4]): Non-toxic
- Activity (Rattus norvegicus [5]): Non-toxic
- Activity (Rattus norvegicus [6]): Non-toxic
- Activity (Rattus norvegicus [7]): Toxic
- Activity (Rattus norvegicus [20]): Active
- Activity (Rattus norvegicus [21]): Active
- Activity (Rattus norvegicus [8]): Non-toxic
- Activity (Rattus norvegicus [9]): Non-toxic

Compound: CC1=N[C@H](C(=O)O)[C@@H](O)CN1
- Activity (Rattus norvegicus [15]): 1.3 cm2
- Activity (Rattus norvegicus [16]): inactive
- Activity (Rattus norvegicus [22]): 4 mg/g
- Activity (Rattus norvegicus [17]): Active
- Activity (Rattus norvegicus [23]): Active
- Activity (Rattus norvegicus [24]): Active
- Activity (Rattus norvegicus [25]): Active
- Activity (Rattus norvegicus [21]): Active
